ChEMBL document CHEMBL4138044, “Withaferin A induces cell death and differentiation in multiple myeloma cancer stem cells” (Medchemcomm, 2017)

Key:
[1] = Antiproliferative activity against human […] cells after 72 hrs by XTT assay; format: functional, cell-based
Summary of the method: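 RPMI 8226 cells in RPMI 1640 with 10% FBS, plated at 15 000 cells/well and treated immediately with 0–10 μM WFA for 72 h. XTT added for 4 h. Growth as absorbance relative to vehicle control ×100. IC50 fitted from at least five concentrations; mean of three independent experiments ± SEM.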

[2] = test system: Multiple myeloma cancer stem cell; assay: Antiproliferative activity against human multiple myeloma cancer stem cells after 72 hrs by MTT assay; format: functional, cell-based
Summary of the method: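 MM-CSCs plated at 5000 cells/well and allowed to adhere 24 h, then exposed to 0–10 μM WFA for 72 h. MTT added for 2 h. Growth taken as absorbance relative to vehicle-control wells ×100. IC50 fitted from at least five concentrations; mean of three independent experiments ± SEM.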

| IC50 [2] | Compound | IC50 [1] |
| --- | --- | --- |
| 8.4 nM | CC(C)C[C@H](NC(=O)[C@H](Cc1ccccc1)NC(=O)c1cnccn1)B(O)O [BORTEZOMIB] | 3.6 nM |
| > 100000 nM | C[C@@H]1C[C@H]2[C@@H]3CCC4=CC(=O)C=C[C@]4(C)[C@@]3(F)[C@@H](O)C[C@]2(C)[C@@]1(O)C(=O)CO [DEXAMETHASONE] | 7.8 nM |
